In the library only some 3.1% were active in any assay of this set; here they are far more common.
aDG glyco up = alpha-DG glycosylation activation | activation, % at 10 µM | 360,000 compounds, 0.22% hits | Pro5-aDG cells, alpha-DG glycosylation AlphaScreen (IIH6); 0% Pro5, 100% B10-LARGE cell signal;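 active means activation of at least 8% versus controls, or a plate z-score of at least 8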;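 further: Pro5 are CHO cells carrying HIG-tagged alpha-DG that lacks glycosylation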
ADAM10 inh = inhibitors of human ADAM10 | 370,000 compounds, 0.62% hits | recombinant ADAM10, EDANS/DABCYL FRET peptide cleavage, 3 h | inhibition, % at 7 µM | O14672;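 active means inhibition above a per-campaign cutoff equal to the mean of compounds falling between control-based bounds plus 3 SD, cut at about 20% in these data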
Target sequence (O14672 214-748 limits assumed): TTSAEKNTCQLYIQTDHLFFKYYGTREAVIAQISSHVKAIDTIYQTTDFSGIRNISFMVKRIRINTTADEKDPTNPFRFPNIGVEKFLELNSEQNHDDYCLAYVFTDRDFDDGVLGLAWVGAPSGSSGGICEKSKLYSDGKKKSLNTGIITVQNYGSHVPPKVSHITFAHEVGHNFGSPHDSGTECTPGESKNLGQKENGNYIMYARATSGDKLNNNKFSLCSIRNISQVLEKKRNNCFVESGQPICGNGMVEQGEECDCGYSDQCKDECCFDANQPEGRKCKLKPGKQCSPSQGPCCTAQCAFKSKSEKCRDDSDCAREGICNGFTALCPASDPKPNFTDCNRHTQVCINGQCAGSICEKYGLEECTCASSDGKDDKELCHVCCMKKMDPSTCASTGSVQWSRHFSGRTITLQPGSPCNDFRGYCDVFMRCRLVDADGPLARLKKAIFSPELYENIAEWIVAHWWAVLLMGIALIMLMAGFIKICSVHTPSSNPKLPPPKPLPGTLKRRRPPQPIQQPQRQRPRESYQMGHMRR
MPTP inh = inhibitors of mitochondrial permeability transition pore; isolated mouse mitochondria, Ca2+ swelling absorbance, 30 min; inhibition, % at 10 µM; 360,000 compounds, 1.4% hits; AID 602449;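 active means inhibition of 50% or more, scaled per plate between neutral and stimulator controls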
Hep lipid drop = hepatic lipid droplet formation modulation. AML12 mouse hepatocytes, oleate lipid droplets, BODIPY imaging. inhibition, % at 6.5 µM. 240,000 compounds, 0.4% hits. AID 1656;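 active means lipid droplet intensity inhibited by at least 50%, with more than 500 cells counted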
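Assay system: AML12 mouse liver cells | Compound: 6.5 µM single-point dosing | Schedule: Overnight exposure | Technique: Fluorescence imaging, 20x objective, two fields per well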
V-ATPase pH = yeast V-ATPase proton transport regulation by pHLuorin; S. cerevisiae, pHLuorin cytosolic pH fluorescence; response, % at 10 µM; 350,000 compounds, 0.37% hits; AID 504577; in the data active means response mostly above about 7.3%, no sharp cut-off; inactive means mostly below about 5.4%; further: actives read high
ADAM17 inh = inhibits human ADAM17; recombinant ADAM17, EDANS/DABCYL FRET peptide cleavage; inhibition, % at 6.95 µM; AID 720648; 370,000 compounds, 0.83% hits; P78536;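 active means inhibition above the mean of compounds lying between control limits plus 3 SD, set per campaign, cut at about 8.5% in these data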
MPTP counter = mitochondrial membrane potential, counter-screen | inhibition, % at 10 µM | isolated mitochondria, Rhodamine 123 fluorescence | shares compounds with MPTP inh | 5,000 compounds, 78% hits; in the data active means inhibition above about 22%
MPTP swell DR = dose response confirmation of mitochondrial permeability transition pore inhibitors | IC50, µM | shares compounds with MPTP inh | isolated mitochondria swelling, absorbance | 780 compounds, 58% hits; in the data active means IC50 below about 20 µM
MPTP cs DR = counter-screen for mitochondrial permeability transition pore inhibitors, dose response; IC50, µM; isolated mitochondria counterscreen, fluorescence read-out; AID 651564; shares compounds with MPTP inh; 780 compounds, 49% hits; in the data active means IC50 below about 80 µM
Large screens that a line does not name were inactive (follow-up assays come after a bar, where shown).

CSc1cccc(NC(=O)NCc2cccc(CNC(=O)Nc3cccc(SC)c3)c2)c1	MPTP inh 68 | MPTP counter 63
COc1ccc(C(O)c2nc(-c3ccccc3)cs2)cc1 (stereo unspecified)	none (no result: Hep lipid drop, V-ATPase pH)
O=C(NCCNc1ccnc2cc(Cl)ccc12)c1ccccc1F	MPTP inh 75 | MPTP counter 57
Cc1cccc(CCNC(=O)Cn2nc(-c3ccccc3)ccc2=O)c1	none (no result: aDG glyco up, MPTP inh, Hep lipid drop, V-ATPase pH)
O=C(c1cc(Br)cc(Br)c1)N1CCC(Oc2cccnc2)CC1	none (no result: aDG glyco up, MPTP inh, Hep lipid drop, V-ATPase pH)
O=C(Nc1csc([N+](=O)[O-])c1)Nc1c(Cl)cccc1Cl	MPTP inh 67 | MPTP counter 88
CNCCCOc1ccc(Cl)cc1C(C)(C)C	MPTP inh 91 | MPTP counter inactive | MPTP swell DR 5.1 | MPTP cs DR inactive
CN(C(=O)COC(=O)c1cnc(Cl)c(Cl)c1)C1CCS(=O)(=O)C1 (stereo unspecified)	none
Cc1cc(C)c2nc(SCCc3ccccc3)nc(C)c2c1	MPTP inh 71 | MPTP counter inactive | MPTP swell DR inactive | MPTP cs DR inactive
COc1ccccc1OCC(=O)Nc1ccc2c(c1)OCCO2	none
O=c1cc(-c2ccc(O)cc2)oc2cc(O)cc(O)c12	none (no result: Hep lipid drop)
Cc1cc(C(=O)Nn2c(C3CCCCC3)nc3ccccc3c2=O)ccc1[N+](=O)[O-]	MPTP inh 53 | MPTP counter 77
Cc1cc(=O)oc2cc(O)cc(O)c12	none (no result: Hep lipid drop)
Cc1ccccc1Cn1cc(COC(=O)Nc2ccc(F)cc2)nn1	none (no result: aDG glyco up, MPTP inh, Hep lipid drop, V-ATPase pH)
O=C(Nc1cccc(Cl)c1)OCCN1CCN(Cc2ccccc2)CCC1=O	MPTP inh 93 | MPTP counter 89
C=C(C)COc1ccc(-c2ncncc2-c2ccccc2OC)c(O)c1	none
COc1ccc(CN(CCN2CCOCC2)C(=O)c2cc(Cl)ccc2F)cc1OC	none (no result: aDG glyco up, MPTP inh, Hep lipid drop, V-ATPase pH)
Cc1[nH]nc(Nc2ccc(Br)cc2)c1[N+](=O)[O-]	MPTP inh 57 | MPTP counter 72
CC(C)C[C@H](NC(=O)c1[nH]cnc1C(=O)Nc1ccc(CNC(=O)OC(C)(C)C)cc1)C(=O)OCc1ccccc1	none
CCCCc1c(C)c(C#N)c2[nH]c3ccccc3n2c1=O	MPTP inh 83.2 | MPTP counter 96.5
FC(F)(F)c1ccc(Cn2ccc3ccc(-c4ccc5ccn(Cc6ccccc6)c5c4)cc32)cc1	none (no result: aDG glyco up, MPTP inh, Hep lipid drop, V-ATPase pH)
Cc1nc(N2CCCCC2C)c2c(C)c(C(=O)Nc3cccc(C(F)(F)F)c3)sc2n1 (stereo unspecified)	MPTP inh 70 | MPTP counter 41
S=C(Nc1ccccc1)OCCN1CCCC12CCC(c1ccccc1)CC2 (stereo unspecified)	none (no result: aDG glyco up, MPTP inh, Hep lipid drop, V-ATPase pH)
N#Cc1cc(C(=O)c2cc(Br)ccc2O)cn(Cc2ccccc2)c1=O	MPTP inh 52 | MPTP counter 77
COc1ccc(CNCCc2ccc(Cl)cc2)cc1OCc1ccccc1	aDG glyco up 2.7, MPTP inh 86 (no result: ADAM10 inh, ADAM17 inh) | MPTP counter 84
O=C(N/N=C1/C(=O)c2cccc3cccc1c23)c1ccc(Cl)cc1	MPTP inh 57 | MPTP counter inactive
CC(=O)Nc1ccc(S(=O)(=O)N2CCSC2c2ccco2)cc1 (stereo unspecified)	none
COc1cc(/C=N/O)cc(Br)c1OC	none
COc1ccc(CNS(=O)(=O)CCNCCc2ccccc2)cc1	none (no result: Hep lipid drop)
CN(NC(=O)Nc1ccc(Cl)cc1)c1ncc(C(F)(F)F)cc1Cl	MPTP inh 87.8 (no result: Hep lipid drop) | MPTP counter 91.3
